For series [1], the system named is Mycobacterium tuberculosis. Put plainly: Antimycobacterial activity against Mycobacterium tuberculosis CNCTC My 331/88 after 14 days by microdilution method. The note with it: CNCTC My 331/88, 336 h. Format: functional. The procedure, abridged:
(§1)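 MIC determined by a dilution micromethod. Strains came from the Czech National Collection of Type Cultures, Prague. Compounds were added to the medium as DMSO solutions. Each inoculum was also plated in parallel on Löwenstein–Jensen medium to check its sterility and growth. The M. avium strain is identical with ATCC 25291 and resistant to INH.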

Series [2] concerns Mycobacterium tuberculosis. Put plainly: Antimycobacterial activity against Mycobacterium tuberculosis CNCTC My 331/88 after 21 days by microdilution method. The note with it: CNCTC My 331/88, 504 h. Format: functional. Summed up:
as §1

In series [3] the test system is Mycobacterium avium. Put plainly: Antimycobacterial activity against Mycobacterium avium CNCTC My 330/88 after 14 days by microdilution method. Format: functional. The note with it: CNCTC My 330/88, 336 h. Summed up: as §1
Series [4] relates to Mycobacterium avium. Put plainly: Antimycobacterial activity against Mycobacterium avium CNCTC My 330/88 after 21 days by microdilution method. Format: functional. The settings on record: CNCTC My 330/88, 504 h. The procedure, abridged:
as §1

Series [5] concerns Mycobacterium kansasii. Put plainly: Antimycobacterial activity against Mycobacterium kansasii CNCTC My 235/80 after 14 days by microdilution method. Format: functional. The settings on record: CNCTC My 235/80, 336 h. The procedure, abridged:
(§2)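 Dilution micromethod for MIC; compounds added to medium as DMSO solutions. Each strain also inoculated onto Löwenstein–Jensen medium to control inoculum sterility and growth. Strain 6509/96 is a clinical isolate; CNCTC strains from the Czech national type culture collection.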

Series [6] has as its system Mycobacterium kansasii. Put plainly: Antimycobacterial activity against Mycobacterium kansasii CNCTC My 235/80 after 21 days by microdilution method. The settings on record: CNCTC My 235/80, 504 h. Format: functional. Summed up: as §2
Series [7] has as its system Mycobacterium kansasii. In words: Antimycobacterial activity against Mycobacterium kansasii 6509/96 after 14 days by microdilution method. The settings on record: 6509/96, 336 h. Format: functional. Summed up: as §2
In series [8] the test system is Mycobacterium kansasii. Put plainly: Antimycobacterial activity against Mycobacterium kansasii 6509/96 after 21 days by microdilution method. Format: functional. The settings on record: 6509/96, 504 h. The procedure, abridged: as §2
The test system of another series is HeLa. In words: Cytotoxicity against human HeLa cells after 72 hrs by using methylene blue staining. Format: functional, cell-based. Summed up: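 HeLa cells in RPMI 1640 with supplements, preincubated 48 h without compound. Compound dilutions were then applied to subconfluent monolayers for 72 h at 37 °C, 5% CO2. Cells were glutaraldehyde-fixed, stained with 0.05% methylene blue, eluted with 0.33 N HCl and read at OD 660 nm. CC50 taken at 50% intersection versus negative control.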

For the next series, the system named is K562. Put plainly: Antiproliferative activity against human K562 cells after 72 hrs by celltiter-blue assay. Format: functional, cell-based. Summed up:
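K-562 grown in RPMI 1640 with ultraglutamine, gentamicin, 10% heat-inactivated FBS at 37 °C; about 10,000 cells/well. Compounds dissolved in DMSO and diluted in DMEM, incubated 72 h at 37 °C, 5% CO2. Viability read by CellTiter-Blue resazurin reduction. GI50 taken where the dose-response curve crosses 50% of untreated control.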

The next series relates to HUVEC. Put plainly: Antiproliferative activity against HUVEC after 72 hrs by using methylene blue staining. Format: cell-based. The note with it: human. The procedure, abridged:
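HUVEC in culture medium with ultraglutamine, gentamicin, 10% heat-inactivated FBS, 37 °C. Harvested in log phase by trypsinization; about 10,000 cells/well. Compounds in DMSO, diluted in DMEM, incubated 72 h at 37 °C, 5% CO2. Cells then glutaraldehyde-fixed, stained with 0.05% methylene blue for 15 min, eluted with 0.33 N HCl, OD 660 nm. GI50 taken at 50% intersection versus untreated control.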

In brackets after ≈: the same amount, converted by molar mass.

As to `O=c1oc2ccccc2c(=O)n1Cc1ccc(Cl)c(Cl)c1`, the MIC in series [1] stood at 32 µM (≈ 10.3 µg/mL); in series [2], 32 µM (≈ 10.3 µg/mL); in the series with Mycobacterium avium [3], 32 µM (≈ 10.3 µg/mL); against Mycobacterium avium [4] it was 32 µM (≈ 10.3 µg/mL); in the series with Mycobacterium kansasii [5], 62.5 µM (≈ 20.1 µg/mL); against Mycobacterium kansasii [6], 62.5 µM (≈ 20.1 µg/mL). The MIC against Mycobacterium kansasii [7] and in the series with Mycobacterium kansasii [8] was 62.5 µM (≈ 20.1 µg/mL) each time. Further, the Activity entry with HeLa, in the series with K562 and in the series with HUVEC was “Toxic” throughout.
As to `O=c1oc2ccc(Cl)cc2c(=S)n1Cc1ccc(Cl)c(Cl)c1`, the MIC in series [1] came to 32 µM (≈ 11.9 µg/mL); in series [2], 32 µM (≈ 11.9 µg/mL); in the series on Mycobacterium avium [3], 62.5 µM (≈ 23.3 µg/mL); against Mycobacterium avium [4], 62.5 µM (≈ 23.3 µg/mL); in the series with Mycobacterium kansasii [5], 62.5 µM (≈ 23.3 µg/mL); in the series on Mycobacterium kansasii [6], 62.5 µM (≈ 23.3 µg/mL). In addition, the MIC against Mycobacterium kansasii [7] and against Mycobacterium kansasii [8] was 62.5 µM (≈ 23.3 µg/mL) each time. In addition, the Activity result with HeLa, in the series on K562 and with HUVEC was “Toxic” in each case.
Regarding `O=c1oc2ccc(Br)cc2c(=S)n1Cc1ccccc1`, the MIC was 1 µM (≈ 0.348 µg/mL) in [1]; 2 µM (≈ 0.696 µg/mL) in series [2]; 8 µM (≈ 2.79 µg/mL) against Mycobacterium avium [3]; 8 µM (≈ 2.79 µg/mL) against Mycobacterium avium [4]; 8 µM (≈ 2.79 µg/mL) in the series on Mycobacterium kansasii [5]; 8 µM (≈ 2.79 µg/mL) in the series on Mycobacterium kansasii [6]. In addition, the figures for the MIC in the series with Mycobacterium kansasii [7] and against Mycobacterium kansasii [8] were 4 µM (≈ 1.39 µg/mL) and 8 µM (≈ 2.79 µg/mL), respectively. Moreover, the Activity entry with HeLa, in the series on K562 and with HUVEC was “Toxic” in each case.
On to `O=c1oc2ccc(Br)cc2c(=O)n1Cc1ccccc1`, for which the MIC stood at 62.5 µM (≈ 20.8 µg/mL) in [1]; 62.5 µM (≈ 20.8 µg/mL) in [2]; 62.5 µM (≈ 20.8 µg/mL) in the series on Mycobacterium avium [3]; 62.5 µM (≈ 20.8 µg/mL) in the series on Mycobacterium avium [4]; 62.5 µM (≈ 20.8 µg/mL) with Mycobacterium kansasii [5]; 125 µM (≈ 41.5 µg/mL) against Mycobacterium kansasii [6]. Moreover, the values for the MIC against Mycobacterium kansasii [7] and with Mycobacterium kansasii [8] were 62.5 µM (≈ 20.8 µg/mL) and 125 µM (≈ 41.5 µg/mL), respectively. Besides, the Activity entry in the series on HeLa, in the series with K562 and in the series on HUVEC was “Toxic” each time.
For `Cc1ccc2oc(=O)n(Cc3ccccc3)c(=S)c2c1`, the MIC is 1 µM (≈ 0.283 µg/mL) in series [1]; 1 µM (≈ 0.283 µg/mL) in series [2]; 2 µM (≈ 0.567 µg/mL) with Mycobacterium avium [3]; 2 µM (≈ 0.567 µg/mL) with Mycobacterium avium [4]; 1 µM (≈ 0.283 µg/mL) against Mycobacterium kansasii [5]; 2 µM (≈ 0.567 µg/mL) in the series with Mycobacterium kansasii [6]. For the same compound, the MIC was determined as 1 µM (≈ 0.283 µg/mL) with Mycobacterium kansasii [7] and 2 µM (≈ 0.567 µg/mL) with Mycobacterium kansasii [8]. Further, the Activity result in the series with HeLa, in the series with K562 and with HUVEC was “Toxic” in each case.
Turning to `O=c1oc2ccc(Br)cc2c(=S)n1Cc1ccc(Cl)c(Cl)c1`, the MIC was 2 µM (≈ 0.834 µg/mL) in series [1]; 4 µM (≈ 1.67 µg/mL) in series [2]; 8 µM (≈ 3.34 µg/mL) against Mycobacterium avium [3]; 8 µM (≈ 3.34 µg/mL) in the series with Mycobacterium avium [4]; 16 µM (≈ 6.67 µg/mL) against Mycobacterium kansasii [5]; 16 µM (≈ 6.67 µg/mL) in the series on Mycobacterium kansasii [6]. Also, the MIC against Mycobacterium kansasii [7] and in the series on Mycobacterium kansasii [8] was 16 µM (≈ 6.67 µg/mL) in each case. In addition, the Activity entry with HeLa, with K562 and in the series with HUVEC was “Toxic” in each case.
Regarding `O=c1oc2ccc(Cl)cc2c(=O)n1Cc1ccc(Cl)c(Cl)c1`, the MIC was 16 µM (≈ 5.71 µg/mL) in series [1]; 16 µM (≈ 5.71 µg/mL) in series [2]; 16 µM (≈ 5.71 µg/mL) with Mycobacterium avium [3]; 32 µM (≈ 11.4 µg/mL) against Mycobacterium avium [4]; 62.5 µM (≈ 22.3 µg/mL) in the series on Mycobacterium kansasii [5]; 62.5 µM (≈ 22.3 µg/mL) in the series with Mycobacterium kansasii [6]. For the same compound, the MIC against Mycobacterium kansasii [7] and in the series with Mycobacterium kansasii [8] was 62.5 µM (≈ 22.3 µg/mL) in each case. Further, the Activity result in the series with HeLa, in the series with K562 and in the series with HUVEC was “Toxic” each time.
With `O=c1oc2ccc(Cl)cc2c(=S)n1Cc1ccccc1`, the MIC in [1] came out at 1 µM (≈ 0.304 µg/mL); in series [2], 2 µM (≈ 0.608 µg/mL); against Mycobacterium avium [3], 4 µM (≈ 1.22 µg/mL); in the series on Mycobacterium avium [4], 8 µM (≈ 2.43 µg/mL); in the series on Mycobacterium kansasii [5], 8 µM (≈ 2.43 µg/mL); in the series with Mycobacterium kansasii [6], 8 µM (≈ 2.43 µg/mL). Also, the MIC against Mycobacterium kansasii [7] and with Mycobacterium kansasii [8] was 4 µM (≈ 1.22 µg/mL) throughout. Further, the Activity entry in the series with HeLa, in the series on K562 and in the series on HUVEC was “Toxic” in each case.
